Paper PMC4651627 (The Journal of organic chemistry, 2015)

How the values were obtained:
NCI 60-cell line screen = settings: cited from earlier work
[1] = test system: MDA-MB-231 breast cancer cells; assay: DNA fragmentation analysis; type: cell-based, human
U937 cells [2] = assay: Cell apoptosis analysis by flow cytometry; type: cell-based, human; settings: 90 nM, 48 h, control cells 13.2%
MDA-MB-231 = type: cell-based, human
U937 cells [3] = assay: Cell cycle analysis by flow cytometry; type: cell-based, human; settings: 90 nM, 48 h
How it was run: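 Exponentially growing U937 cells in RPMI-1640 with 10% FBS received test compound in DMSO (final 90 nM) or an equal amount of DMSO. After 48 h at 37 °C in CO2, cells were PBS-washed, fixed overnight in 70% ice-cold ethanol at 4 °C, and RNase-treated (100 µg/ml, 37 °C, 30 min).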

[4] = test system: small panel of cell lines (five human tumor cell lines, MCF-10A, NIH/3T3); assay: MTT cytotoxicity assay, summary over the panel of cell lines; type: cell-based

For C/C=C(\C)C(=O)O[C@@H]1[C@@H](O)[C@@H]2O[C@H]3[C@H](O[C@@H](CCC)CCCCCCC(=O)CCC(=O)OC[C@@H](O2)[C@H]1OC(=O)/C=C/c1ccccc1)O[C@H](C)[C@H](OC(C)=O)[C@@H]3O [Ipomoeassin A], the “growth inhibition of different cancer cells” value (NCI 60-cell line screen) is given as “strong and selective growth inhibition”.

For CN[C@@H]1C[C@H]2O[C@@](C)([C@@H]1OC)n1c3ccccc3c3c4c(c5c6ccccc6n2c5c31)C(=O)NC4 [staurosporine, reference compound], the “DNA fragmentation (positive control)” value ([1]; 750 nM staurosporine (Figure 5), MDA-MB-231) was “smaller DNA fragments”.

With C/C=C(\C)C(=O)O[C@@H]1[C@@H](O)[C@@H]2O[C@H]3[C@H](O[C@@H](CCCCC)CCCCCCC(=O)CCC(=O)OC[C@@H](O2)[C@H]1OC(=O)/C=C/c1ccccc1)O[C@H](C)[C@H](OC(C)=O)[C@@H]3O [Ipomoeassin F] the “percentage of apoptotic cells” value (U937 cells [2]) was 33.6%, the IC90 (MDA-MB-231) was 100 nM and the G1 arrest (U937 cells [3]) was ~ 25%. The “reduction of cell population in the G2/M phase” value (U937 cells [3]) was ~ 21%, the “difference in toxicity between two cancer cell lines (U937 and MCF7)” value ([4]; U937 vs MCF7) was ~ 8 fold and the “selectivity between tumor and non-tumor cell lines” value ([4]; tumor lines vs MCF-10A and NIH/3T3) was “no selectivity between tumor and non-tumor cell lines was observed”. The DNA fragmentation ([1]; 100 nM ipomoeassin F (IC90), MDA-MB-231, 72 h) was “smaller DNA fragments”.
